Here are results for three compounds from ChEMBL document CHEMBL4393654, “Discovery and Early Clinical Development of an Inhibitor of 5-Lipoxygenase Activating Protein (AZD5718) for Treatment of Coronary Artery Disease” (J Med Chem, 2019).

Series [1] in a line: Half life in Beagle dog at 2 umol/kg, iv. To be noted: in vivo. Format: ADME, Canis lupus familiaris.
Series [2] has as its target T1, Aryl hydrocarbon receptor (Homo sapiens, UniProt P35869).
T1 sequence (P35869 whole entry): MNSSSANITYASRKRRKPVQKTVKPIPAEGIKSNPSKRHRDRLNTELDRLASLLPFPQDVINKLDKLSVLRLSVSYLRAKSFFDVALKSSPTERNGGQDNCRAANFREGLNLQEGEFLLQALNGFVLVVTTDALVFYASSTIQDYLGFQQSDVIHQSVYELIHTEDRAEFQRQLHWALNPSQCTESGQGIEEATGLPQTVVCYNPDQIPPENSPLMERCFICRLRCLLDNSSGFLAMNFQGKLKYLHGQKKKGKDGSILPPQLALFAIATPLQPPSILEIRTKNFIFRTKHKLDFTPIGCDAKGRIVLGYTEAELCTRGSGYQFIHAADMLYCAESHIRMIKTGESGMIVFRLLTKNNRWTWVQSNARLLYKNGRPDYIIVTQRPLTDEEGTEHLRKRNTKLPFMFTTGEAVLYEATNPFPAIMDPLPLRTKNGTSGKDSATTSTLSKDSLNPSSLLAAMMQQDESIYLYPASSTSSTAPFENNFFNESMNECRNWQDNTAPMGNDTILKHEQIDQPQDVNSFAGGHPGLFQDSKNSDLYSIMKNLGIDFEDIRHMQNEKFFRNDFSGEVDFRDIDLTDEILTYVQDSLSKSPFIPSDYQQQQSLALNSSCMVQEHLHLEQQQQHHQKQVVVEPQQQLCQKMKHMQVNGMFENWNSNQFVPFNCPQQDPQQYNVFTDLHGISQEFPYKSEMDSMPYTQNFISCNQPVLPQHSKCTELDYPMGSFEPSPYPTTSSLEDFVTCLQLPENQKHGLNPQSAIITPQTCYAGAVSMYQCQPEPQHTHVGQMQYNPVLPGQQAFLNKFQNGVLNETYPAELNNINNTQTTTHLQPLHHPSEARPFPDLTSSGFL
As to the kind of experiment: Agonist activity at AhR in human HepG2 cells assessed as induction of CYP1A1 activity at 0.001 to 30 uM measured after 24 hrs by immunocytochemistry analysis. It counts as ADME, cell-based. The settings on record: hepg2, 24 h.

Series [3] is described as follows: Clearance in Beagle dog at 2 umol/kg, iv. To be noted: in vivo. Format: ADME, Canis lupus familiaris.
Series [4] in a line: Intrinsic clearance in human hepatocytes assessed per million cells at 1 uM measured after 2 to 60 mins by LC-MS/MS analysis. Format: ADME, cell-based, Hepatocyte. To be noted: read-out: CLH.
Series [5] in a line: Mutagenicity in Salmonella typhimurium TA98 in absence of rat S9 fraction by Ames test. To be noted: salmonella enterica subsp. enterica serovar typhimurium. Format: toxicity. In a few lines: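 Ames bacterial mutagenicity test in S. typhimurium TA98 and TA100. Run with and without metabolic activation by rat S9 fraction.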
Background: The Ames test detects mutagens through reverse mutation in bacteria.

Series [6] in a line: Cardiotoxicity in anesthetized Beagle dog assessed as effect on heart rate administered for 2 days as 45 mins iv infusion followed by compound washout and subsequent adrenaline dosing for 2 days as 10 mins iv infusion. To be noted: in vivo. It counts as toxicity, organism-based, Canis lupus familiaris.
Series [7] in a line: Protein binding in human plasma assessed as unbound fraction by equilibrium dialysis method. It counts as ADME, cell-free.
Series [8] can be described thus: Toxicity in conscious telemetered Beagle dog assessed as vomiting. To be noted: in vivo. On the set-up: species or system Canis lupus familiaris.
In series [9] the target is Potassium voltage-gated channel subfamily A member 5 (Homo sapiens, UniProt P22460). As to the kind of experiment: Inhibition of human Kv1.5 by Ion-work electrophysiology assay.
Chain of Potassium voltage-gated channel subfamily A member 5 (P22460 whole entry): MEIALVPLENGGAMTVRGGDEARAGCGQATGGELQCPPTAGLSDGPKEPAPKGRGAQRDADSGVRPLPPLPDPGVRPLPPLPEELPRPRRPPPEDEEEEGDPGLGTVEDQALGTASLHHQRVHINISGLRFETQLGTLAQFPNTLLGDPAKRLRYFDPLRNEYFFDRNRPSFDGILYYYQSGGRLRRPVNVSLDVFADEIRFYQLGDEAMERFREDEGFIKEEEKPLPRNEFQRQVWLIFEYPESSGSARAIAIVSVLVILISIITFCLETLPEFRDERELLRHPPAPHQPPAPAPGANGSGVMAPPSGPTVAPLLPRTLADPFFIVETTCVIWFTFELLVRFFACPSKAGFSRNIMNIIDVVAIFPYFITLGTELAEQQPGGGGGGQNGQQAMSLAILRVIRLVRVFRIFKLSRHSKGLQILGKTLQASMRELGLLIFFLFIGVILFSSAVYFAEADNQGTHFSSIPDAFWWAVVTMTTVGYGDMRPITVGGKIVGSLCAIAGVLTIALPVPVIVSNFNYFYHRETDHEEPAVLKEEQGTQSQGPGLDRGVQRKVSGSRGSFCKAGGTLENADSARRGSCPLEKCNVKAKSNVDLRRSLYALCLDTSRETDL
In a further series the target is T2, Cytochrome P450 1A2 (Homo sapiens, UniProt P05177).
T2 sequence (P05177 whole entry): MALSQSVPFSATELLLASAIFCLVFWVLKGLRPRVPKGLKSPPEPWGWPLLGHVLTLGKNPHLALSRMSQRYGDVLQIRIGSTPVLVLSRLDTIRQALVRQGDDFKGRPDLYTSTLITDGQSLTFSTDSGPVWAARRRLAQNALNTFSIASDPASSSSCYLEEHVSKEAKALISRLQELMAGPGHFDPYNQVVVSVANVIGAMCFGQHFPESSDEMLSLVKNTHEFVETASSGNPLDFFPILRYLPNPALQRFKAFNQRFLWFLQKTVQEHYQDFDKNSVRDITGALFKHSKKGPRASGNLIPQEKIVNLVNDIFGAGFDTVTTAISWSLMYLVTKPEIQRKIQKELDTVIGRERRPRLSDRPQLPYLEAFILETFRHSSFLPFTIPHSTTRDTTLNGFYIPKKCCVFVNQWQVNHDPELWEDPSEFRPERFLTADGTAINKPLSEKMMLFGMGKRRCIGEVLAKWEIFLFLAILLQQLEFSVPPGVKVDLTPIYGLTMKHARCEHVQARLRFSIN
As to the kind of experiment: Inhibition of recombinant human CYP1A2 expressed in Escherichia coli using CEC as substrate by fluorescence assay. Format: ADME.

Series [10] can be described thus: Volume of distribution at steady state in Beagle dog at 2 umol/kg, iv. It counts as ADME, Canis lupus familiaris. The settings on record: in vivo, read-out: Vdss.
The target of series [11] is Solute carrier organic anion transporter family member 1B1 (Homo sapiens, UniProt Q9Y6L6). Kind of series: […] at recombinant human OATP1B1 expressed in HEK293 cells assessed as reduction in pivastatin uptake. It counts as ADME, cell-based.
Series [12] in a line: Inhibition of phospholipidosis in rat H42EC3 cells assessed as reduction in NBD-PE accumulation by SYTOX orange staining-based high content imaging analysis. It counts as cell-based.
Series [13] in a line: Intrinsic clearance in rat hepatocytes assessed per million cells at 1 uM measured after 2 to 60 mins by LC-MS/MS analysis. Format: ADME, cell-based, Hepatocyte. The settings on record: read-out: CLH. The method, boiled down: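 Rat hepatocyte incubation of the compound; intrinsic clearance measured after incubation.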
A further series deals with Cytochrome P450 2C19 (Homo sapiens, UniProt P33261). Kind of series: Inhibition of recombinant human CYP2C19 expressed in Escherichia coli using CEC as substrate by fluorescence assay. Format: ADME.
Chain of Cytochrome P450 2C19 (P33261 whole entry): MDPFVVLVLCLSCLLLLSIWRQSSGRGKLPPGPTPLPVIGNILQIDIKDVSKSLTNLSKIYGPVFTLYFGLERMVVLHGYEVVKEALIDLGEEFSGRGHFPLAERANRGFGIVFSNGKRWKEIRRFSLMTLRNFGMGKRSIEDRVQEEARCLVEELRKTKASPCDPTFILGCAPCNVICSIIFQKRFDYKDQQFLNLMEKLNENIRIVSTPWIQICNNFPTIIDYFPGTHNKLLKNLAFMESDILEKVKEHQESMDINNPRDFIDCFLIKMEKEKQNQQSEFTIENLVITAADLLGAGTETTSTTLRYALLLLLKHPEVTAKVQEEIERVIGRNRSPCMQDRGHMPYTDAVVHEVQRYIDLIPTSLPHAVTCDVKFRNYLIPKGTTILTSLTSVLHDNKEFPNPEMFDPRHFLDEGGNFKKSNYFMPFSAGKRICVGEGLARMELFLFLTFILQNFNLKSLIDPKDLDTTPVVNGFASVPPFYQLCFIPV
Series [14] concerns the target Voltage-dependent T-type calcium channel subunit alpha-1H (Homo sapiens, UniProt O95180). Kind of series: Inhibition of human Cav3.2 by Ion-work electrophysiology assay.
The target in series [15] is Potassium/sodium hyperpolarization-activated cyclic nucleotide-gated channel 4 (Homo sapiens, UniProt Q9Y3Q4). Kind of series: Inhibition of human HCN4 by Ion-work electrophysiology assay.
Chain of Potassium/sodium hyperpolarization-activated cyclic nucleotide-gated channel 4 (Q9Y3Q4 whole entry): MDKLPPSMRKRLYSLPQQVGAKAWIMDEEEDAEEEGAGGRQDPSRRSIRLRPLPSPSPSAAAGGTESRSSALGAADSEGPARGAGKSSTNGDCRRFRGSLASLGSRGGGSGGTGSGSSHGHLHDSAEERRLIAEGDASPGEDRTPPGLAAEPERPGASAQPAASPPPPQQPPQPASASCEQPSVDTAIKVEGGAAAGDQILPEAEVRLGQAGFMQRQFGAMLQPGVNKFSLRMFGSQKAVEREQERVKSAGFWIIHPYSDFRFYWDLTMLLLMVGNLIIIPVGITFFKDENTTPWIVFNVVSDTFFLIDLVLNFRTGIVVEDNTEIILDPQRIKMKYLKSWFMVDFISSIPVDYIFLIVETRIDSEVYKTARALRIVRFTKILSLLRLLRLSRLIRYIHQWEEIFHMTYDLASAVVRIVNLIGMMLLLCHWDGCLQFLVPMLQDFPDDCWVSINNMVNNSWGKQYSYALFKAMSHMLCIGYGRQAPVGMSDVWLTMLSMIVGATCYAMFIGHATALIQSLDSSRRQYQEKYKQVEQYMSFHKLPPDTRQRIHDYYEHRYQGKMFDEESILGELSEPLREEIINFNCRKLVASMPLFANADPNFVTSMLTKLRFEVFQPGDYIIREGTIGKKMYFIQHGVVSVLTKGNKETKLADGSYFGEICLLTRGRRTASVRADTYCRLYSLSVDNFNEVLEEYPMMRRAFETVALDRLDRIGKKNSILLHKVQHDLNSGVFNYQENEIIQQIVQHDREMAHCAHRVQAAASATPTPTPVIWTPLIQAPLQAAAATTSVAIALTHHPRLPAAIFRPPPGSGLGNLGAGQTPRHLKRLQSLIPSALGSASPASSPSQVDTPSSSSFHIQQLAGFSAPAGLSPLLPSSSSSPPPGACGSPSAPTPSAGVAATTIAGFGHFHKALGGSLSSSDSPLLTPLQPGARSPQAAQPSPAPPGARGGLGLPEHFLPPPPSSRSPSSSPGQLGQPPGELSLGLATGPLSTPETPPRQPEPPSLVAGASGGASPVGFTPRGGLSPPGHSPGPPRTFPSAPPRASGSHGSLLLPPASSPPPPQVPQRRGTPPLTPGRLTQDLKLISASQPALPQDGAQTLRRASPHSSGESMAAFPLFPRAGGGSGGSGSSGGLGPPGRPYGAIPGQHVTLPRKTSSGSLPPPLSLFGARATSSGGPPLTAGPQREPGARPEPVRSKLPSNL
Series [16] has as its target T3, A-type potassium channel modulatory protein KCNIP2 (Homo sapiens, UniProt Q9NS61).
T3 sequence (Q9NS61 whole entry): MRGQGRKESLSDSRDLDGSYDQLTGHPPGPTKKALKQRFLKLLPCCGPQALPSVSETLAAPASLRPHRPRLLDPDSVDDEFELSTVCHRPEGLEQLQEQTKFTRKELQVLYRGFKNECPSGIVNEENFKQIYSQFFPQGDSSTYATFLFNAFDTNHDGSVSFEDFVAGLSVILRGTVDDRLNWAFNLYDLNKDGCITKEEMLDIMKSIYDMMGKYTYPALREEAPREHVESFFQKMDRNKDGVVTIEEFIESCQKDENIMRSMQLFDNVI
Kind of series: Inhibition of human KChip2.2 by Ion-work electrophysiology assay.

Series [17] can be described thus: Oral bioavailability in Beagle dog at 2 umol/kg. Format: ADME, organism-based, Canis lupus familiaris. To be noted: in vivo.
Series [18] in a line: Half life in rat at 1 umol/kg, iv. The settings on record: in vivo. Format: ADME.
Series [19] can be described thus: Volume of distribution at steady state in rat at 1 umol/kg, iv. It counts as ADME. To be noted: in vivo, read-out: Vdss.
Series [20] in a line: Clearance in rat at 1 umol/kg, iv. It counts as ADME. The settings on record: in vivo.

One may read the half-life as the time needed for the level to fall by half in the phase considered. A lower half-life goes with rapid decline. Broadly, the clearance is the volume of plasma or blood freed of the substance per unit of time. A higher clearance goes with efficient removal. As a reminder, the fraction unbound is the share of the substance not bound to proteins or other matrix. By IC50 is commonly meant the concentration needed to halve the response being measured. The bioavailability is dose-corrected exposure relative to a reference, in per cent.

Chain of Voltage-dependent T-type calcium channel subunit alpha-1H (O95180 whole entry): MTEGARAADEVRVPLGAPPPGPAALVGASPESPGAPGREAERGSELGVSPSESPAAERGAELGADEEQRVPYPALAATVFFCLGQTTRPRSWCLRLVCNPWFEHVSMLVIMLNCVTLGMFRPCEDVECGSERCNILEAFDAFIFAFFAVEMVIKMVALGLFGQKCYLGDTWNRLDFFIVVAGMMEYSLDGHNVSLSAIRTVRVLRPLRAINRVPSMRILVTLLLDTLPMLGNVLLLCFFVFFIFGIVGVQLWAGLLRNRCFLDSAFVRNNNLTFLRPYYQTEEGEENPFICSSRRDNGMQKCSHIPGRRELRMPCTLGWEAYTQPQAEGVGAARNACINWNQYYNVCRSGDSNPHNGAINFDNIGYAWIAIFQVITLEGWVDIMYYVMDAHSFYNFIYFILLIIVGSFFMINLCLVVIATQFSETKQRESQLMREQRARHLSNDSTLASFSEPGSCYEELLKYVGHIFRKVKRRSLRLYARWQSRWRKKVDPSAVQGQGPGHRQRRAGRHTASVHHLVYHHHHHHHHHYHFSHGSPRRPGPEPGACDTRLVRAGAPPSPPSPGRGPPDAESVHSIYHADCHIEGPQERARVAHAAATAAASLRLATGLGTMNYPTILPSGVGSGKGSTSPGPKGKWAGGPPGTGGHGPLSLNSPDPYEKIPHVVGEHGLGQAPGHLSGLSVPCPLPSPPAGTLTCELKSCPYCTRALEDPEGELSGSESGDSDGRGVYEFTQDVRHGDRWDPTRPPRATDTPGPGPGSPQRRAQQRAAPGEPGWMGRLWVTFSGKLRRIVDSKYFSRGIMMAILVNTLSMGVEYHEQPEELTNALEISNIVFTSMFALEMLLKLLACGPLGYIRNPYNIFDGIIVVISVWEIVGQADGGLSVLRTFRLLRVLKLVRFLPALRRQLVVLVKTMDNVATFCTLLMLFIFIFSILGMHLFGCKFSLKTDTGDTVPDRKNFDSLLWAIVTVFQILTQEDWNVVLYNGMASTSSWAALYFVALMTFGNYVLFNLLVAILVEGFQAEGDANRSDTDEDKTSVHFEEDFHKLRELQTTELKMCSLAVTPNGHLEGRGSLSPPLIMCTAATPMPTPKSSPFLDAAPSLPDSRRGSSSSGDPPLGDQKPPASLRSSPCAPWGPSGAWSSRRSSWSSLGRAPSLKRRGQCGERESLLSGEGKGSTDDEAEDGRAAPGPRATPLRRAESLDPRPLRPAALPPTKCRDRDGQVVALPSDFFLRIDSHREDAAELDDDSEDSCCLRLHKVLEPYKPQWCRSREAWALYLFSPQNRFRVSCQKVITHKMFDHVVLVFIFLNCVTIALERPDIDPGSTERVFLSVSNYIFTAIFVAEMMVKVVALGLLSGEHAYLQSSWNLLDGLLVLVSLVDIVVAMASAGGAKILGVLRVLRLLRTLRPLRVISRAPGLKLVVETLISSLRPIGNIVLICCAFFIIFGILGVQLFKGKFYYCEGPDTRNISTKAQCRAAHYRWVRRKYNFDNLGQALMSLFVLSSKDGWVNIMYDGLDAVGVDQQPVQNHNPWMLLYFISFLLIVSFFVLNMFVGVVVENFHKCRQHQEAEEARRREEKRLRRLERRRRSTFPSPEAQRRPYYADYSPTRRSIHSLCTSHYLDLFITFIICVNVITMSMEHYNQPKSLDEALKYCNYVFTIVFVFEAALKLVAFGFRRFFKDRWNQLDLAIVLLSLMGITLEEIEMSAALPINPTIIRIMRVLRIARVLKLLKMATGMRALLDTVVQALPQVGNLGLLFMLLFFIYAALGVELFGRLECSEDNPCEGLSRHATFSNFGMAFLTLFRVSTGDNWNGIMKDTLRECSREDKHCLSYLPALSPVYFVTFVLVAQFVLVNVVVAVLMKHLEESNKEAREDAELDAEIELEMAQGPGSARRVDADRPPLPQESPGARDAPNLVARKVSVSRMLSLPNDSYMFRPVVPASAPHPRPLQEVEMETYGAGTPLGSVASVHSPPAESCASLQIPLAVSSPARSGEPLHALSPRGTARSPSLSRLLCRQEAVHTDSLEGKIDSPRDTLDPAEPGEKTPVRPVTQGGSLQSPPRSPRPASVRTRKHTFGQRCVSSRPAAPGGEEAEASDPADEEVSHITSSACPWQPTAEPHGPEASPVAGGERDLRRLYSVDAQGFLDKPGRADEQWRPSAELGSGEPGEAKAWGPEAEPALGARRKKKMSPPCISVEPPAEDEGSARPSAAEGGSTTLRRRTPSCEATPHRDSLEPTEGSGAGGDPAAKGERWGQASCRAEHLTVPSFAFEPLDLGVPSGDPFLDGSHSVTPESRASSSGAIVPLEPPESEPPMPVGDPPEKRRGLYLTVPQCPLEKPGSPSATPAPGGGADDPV

With `Cc1cc(-c2ccc(C(=O)[C@@H]3CCCC[C@H]3C(=O)Nc3cnn(C)c3S(N)(=O)=O)cc2)[nH]n1`, in series [1], the half-life is 6.8 h. In addition, the Activity entry is recorded as “Not Active” in [2], “Non-Toxic” in series [5], “Non-Toxic” in series [6] and “Toxic” in [8]. The clearance in series [3] was 2.5 mL/min/kg. Besides, the hepatocyte CLint at 1 µM in [4] stood at 4.9 µL/min/1e6 cells; in series [13], 9.7 µL/min/1e6 cells. Further, the fraction unbound in series [7] worked out at 0.031. Further, the IC50 was greater than 32 µM in [9]; greater than 20 µM on Cytochrome P450 1A2; 2.5 µM in series [11]; greater than 20 µM on Cytochrome P450 2C19; greater than 32 µM in series [14]; greater than 32 µM in [15]. Besides, the IC50 in series [16] is greater than 33 µM. In series [10], the Vd turned out to be 1.3 L/kg. Further, the “inhibition (INH)” value in [12] is recorded as “Non-Toxic”.

With `Cc1cc(-c2ccc(C(=O)[C@@H]3CCCC[C@H]3C(=O)Nc3cnn4c3C(=O)NCC4)cc2)[nH]n1`, the figures for the half-life in series [1] and in series [18] were 2.1 h and 0.45 h, respectively. In addition, the Activity entry in series [2] is “Not Active”; in [5], “Non-Toxic”; in [6], “Non-Toxic”; in series [8], “Non-Toxic”. Besides, the clearance in series [3] was 7.6 mL/min/kg; in [20], 36 mL/min/kg. The hepatocyte CLint at 1 µM in series [4] turned out to be 4.2 µL/min/1e6 cells; in series [13], 13.8 µL/min/1e6 cells. Besides, the fraction unbound in [7] was 0.053. Further, the concentration for half-maximal inhibition (IC50) in [9] is greater than 32 µM; on Cytochrome P450 1A2, greater than 20 µM; at Cytochrome P450 2C19 it was greater than 20 µM; in [14] it was greater than 32 µM; in [15] it was greater than 32 µM; in series [16] it was greater than 33 µM. Moreover, the Vd in series [10] and in series [19] was 1.1 L/kg throughout. This compound registered a bioavailability in series [17] of 65%. Also, the “inhibition (INH)” value in [12] is “Non-Toxic”.

On to `Cc1cc(-c2ccc(C(=O)[C@@H]3CCCC[C@H]3C(=O)Nc3cnn(C)c3C(=O)NOC(C)(C)C)cc2)[nH]n1`, for which the Activity entry was “Not Active” in series [2], “Non-Toxic” in [5] and “Toxic” in series [6]. The hepatocyte CLint at 1 µM in series [4] is 6 µL/min/1e6 cells; in [13] it was 19.5 µL/min/1e6 cells. Besides, the fraction unbound in [7] is 0.006. Besides, the IC50 on Cytochrome P450 1A2 was greater than 20 µM; in series [11] it was 1.4 µM; on Cytochrome P450 2C19 it was greater than 20 µM; in series [16], greater than 33 µM. The compound also returned a bioavailability in series [17] of 65%. The compound further had a half-life in series [18] of 4.7 h. Besides, the “inhibition (INH)” value in series [12] is reported as “Non-Toxic”. Also, in [19], the Vd worked out at 0.18 L/kg. In series [20], this compound gave a clearance of 1.2 mL/min/kg.
